Screening data (PubChem BioAssay)
Compounds with a hit are over-represented: about 11% of the library has one in this group of screens.
S1P3 agonist: S1P3 (human) receptor agonism; Q99500; S1P3 NFAT-BLA reporter cells, FRET ratio; relative to 1 µM S1P, basal subtracted; activation, % at 4.5 µM; 60,000 compounds, 0.1% hits;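 active means activation above the screen-wide mean plus 3 SD, cut at about 4.5% in these data, passing the limit was not always enough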
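Benchmarks: high control 1 µM S1P / System: stable CHO line with human S1P3, Gα16, NFAT-BLA reporter / Dosing: single compound concentration, 4.5 µM final / Timing: 4 h compound at 37 °C, 2 h substrate at RT / Measured by: FRET β-lactamase substrate fluorescence, excitation 405 nm, 460/535 nm emission ratio, background-subtracted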
S1P1 ag-PAM: activates or potentiates agonism at human S1P1 receptor. P21453. activation, % at 9.5 µM. 56,000 compounds, 0.57% hits. AID 449. S1P1 CRE-bla cells, forskolin, beta-lactamase FRET, potentiator mode; S1P1 agonist co-added at EC20, 2 nM; 100% = saturating reference agonist, 0% = basal;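 active means activation above a cutoff set at the mean activation of all tested compounds plus 3 SD, cut at about 54% in these data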;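 further: forskolin at 4 µM as EC80 and the EC20 agonist is SEW2871; 100% = SEW2871 at its EC100 plus forskolin at EC80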
TNAP act DEA: activators of human TNAP at intermediate phosphate acceptor | activation factor at 20 µM | AID 813 | purified TNAP, CDP-star luminescence, 100 mM DEA, 30 min; active compounds read high; scale: 0 levamisole-inhibited, 1 vehicle-only enzyme | 64,000 tested, under 10 active | P05186;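 active means activation factor of at least 2 at 20 µM, relative to controls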
Target sequence (P05186 whole entry, looked up): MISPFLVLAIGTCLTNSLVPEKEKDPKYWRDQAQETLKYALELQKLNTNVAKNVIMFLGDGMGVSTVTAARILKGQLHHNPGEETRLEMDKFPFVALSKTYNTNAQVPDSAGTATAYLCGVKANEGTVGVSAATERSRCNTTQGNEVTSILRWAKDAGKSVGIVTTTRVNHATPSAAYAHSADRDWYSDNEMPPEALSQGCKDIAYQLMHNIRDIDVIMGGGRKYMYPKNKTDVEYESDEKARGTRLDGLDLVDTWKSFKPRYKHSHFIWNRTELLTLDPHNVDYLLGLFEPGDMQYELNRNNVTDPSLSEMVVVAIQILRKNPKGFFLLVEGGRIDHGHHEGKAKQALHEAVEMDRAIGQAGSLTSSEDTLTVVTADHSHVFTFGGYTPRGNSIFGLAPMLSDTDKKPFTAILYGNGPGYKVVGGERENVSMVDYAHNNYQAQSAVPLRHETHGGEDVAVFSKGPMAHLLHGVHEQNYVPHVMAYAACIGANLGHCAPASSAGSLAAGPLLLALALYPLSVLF
D1 allo mod: D1 dopamine receptor (human) allosteric modulation. P21728. HEK293 D1, CRE-luciferase, dopamine EC30 potentiation; actives deviate in either direction. B-score at 10 µM. 58,000 compounds, 5.9% hits. AID 641;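 active means luminescence count or its row- and column-corrected plate score outside the 99.7% band of the plate's sample wells, on either side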
M1 antagonist: antagonists of rat M1 muscarinic receptor; P08482; CHO-M1 cells, Fluo-4 calcium, ACh EC80 antagonist mode; active compounds read low; B-score at 10 µM; 64,000 compounds, 3.4% hits; AID 628;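 active means calcium fluorescence response, raw or row-and-column corrected B-score, differing from the plate sample mean either way at a set confidence level, mostly lower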
M1 agonist: M1 muscarinic receptor agonism. CHO-M1 cells, Fluo-4 calcium fluorescence, agonist mode; active compounds read high. B-score at 10 µM. 64,000 compounds, 3% hits. AID 626;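 active means fluorescence rise, raw or as B-score row- and column-corrected plate score, outside the 99.7% band of its plate's samples, either direction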
M1 ag confirm: confirmation of rat M1 muscarinic receptor agonists; 1,700 compounds, 19% hits; shares compounds with M1 agonist; CHO-M1 cells, Fluo-4 calcium fluorescence, agonist mode; actives lie on both sides; fluorescence change (max-min) at 10 µM;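 active means fluorescence change differs from the solvent-only DMSO control mean at a set confidence level in both duplicate runs; inconclusive means differs from solvent-only control mean in just one of two runs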;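 further: an EC20 dose of acetylcholine follows compound addition during the same imaging run; raw fluorescence intensity difference in instrument units with no normalization to controls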
M4 agonist ctr: activates rat M4 receptor in counter-screen for M1 agonists; 1,700 compounds, 9% hits; CHO M4/Gqi5 cells, Fluo-4 calcium fluorescence, agonist mode; actives lie on both sides; AID 1741; fluorescence change (max-min) at 10 µM; shares compounds with M1 agonist;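 active means fluorescence change differing from the plate's solvent-only control wells at 99.7% confidence in both duplicates, whether higher or lower; inconclusive means differs from solvent controls in only one of two duplicates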
An asterisk follows results filed as active; u = inconclusive; x = no result shown; + = active, no number.

SMILES	S1P3 agonist	S1P1 ag-PAM	TNAP act DEA	D1 allo mod	M1 antagonist	M1 agonist	M1 ag confirm	M4 agonist ctr
Cc1nc2sccn2c1-c1csc(NCc2ccccc2)n1	-1	113*	1	-1.7	-1.6	8.3*	-10	u
Cn1c(=O)c2c(SCc3cccnc3)nc(CC(C)(C)C)nc2n(C)c1=O	0	-53	0.9	x	-0.84	-0.34	x	x
Cc1csc(NC(=O)CSc2nnc(Cn3c(=O)sc4ccccc43)n2-c2ccccc2)n1	0	-7	0.9	3.2	0.0034	0.22	x	x
O=C(Nc1ccc2c(c1)OCCO2)c1ccc(Br)c(S(=O)(=O)N2CCOCC2)c1	-2	-6	1	0.017	-0.65	11*	u	-68
COc1ccc(OC)c(C2=NOC(C(=O)Nc3cccnc3)C2)c1 (stereo not given)	1	-2	0.9	1.1	0.12	-0.83	x	x
COc1ccccc1N1CCN(Cc2nc(N)nc(Nc3ccc(C)c(Cl)c3)n2)CC1	0	20	0.9	-1.3	0.25	3.3*	u	u
O=C(CSc1nnc(-c2ccccc2)n1Cc1ccco1)Nc1ccc2c(c1)OCCO2	-2	4	0.9	0.34	-0.018	3.5*	-11	-40
Cc1[nH]c(C(=O)N2CCCCC2)c(C)c1C(=O)NC1CCCCC1	-1	1	0.9	0.074	0.51	-0.55	x	x
CCSc1nnc2c(n1)OC(c1ccc(C(=O)O)cc1)N(C(C)=O)c1ccccc1-2 (stereo not given)	0	-2	0.9	-0.12	-0.53	0.2	x	x
Cc1ccc(C2/C(=C(\O)c3c(C)nc4ccccn34)C(=O)C(=O)N2CCCN(C)C)o1 (stereo not given)	-1	-2	1.1	0.04	-0.2	-0.35	x	x
O=C(Nc1ccc(N2CCN(C(=O)c3ccco3)CC2)c(Cl)c1)c1cc2ccccc2o1	-2	x	0.9	-1.1	x	x	x	x
Cc1ccc2[nH]c(=O)c(CN(Cc3ccccc3Cl)C(=O)N3CCOCC3)cc2c1	0	-5	0.9	-0.37	0.44	2.2*	-29*	-82*
COc1cc2c(cc1OC)-c1cc(N3CCCc4ccccc43)nc(=O)n1CC2	2	-25	0.9	x	-0.089	0.69	x	x
CCOC(=O)CSc1cccc2cccnc12	-1	34	0.9	0.19	x	x	x	x
CCOc1ccc(C(=O)Nc2ccc3c(c2)OCCO3)cc1OC	1	2	1	-0.056	0.012	0.56	x	x
COc1ccc(S(=O)(=O)c2ccc(OC)c(OC)c2)cc1OC	-1	-34	0.9	-0.081	0.83	-0.11	x	x
Cc1cc(C(=O)NCCCN2CCN(C3CCCCC3)CC2)n(-c2ccccc2)n1	-1	-18	0.8	0.065	-0.55	32*	13	u
O=C(NCCC1=CCCCC1)C1CCCN(c2nc3ccccc3o2)C1 (stereo not given)	0	25	0.9	-0.86	-0.27	6.8*	u	u
C=CCc1ccccc1OCC(O)CN1CCN(C(=O)OCC)CC1 (stereo not given)	0	-17	1	-2.7	-1.3	28*	172*	-44
O=C(Nc1nnc(C2CC2)s1)c1cc(-c2ccccc2)nn1-c1ccccc1	x	x	0.8	x	0.019	0	x	x
O=C1C2=C(Nc3ccccc3SC2c2ccco2)c2ccccc21 (stereo not given)	-2	9	0.8	-0.76	0.14	+	u	-65
C=CCOc1c(Cl)cc(/C=N/O)cc1OC	-2	-12	0.9	2.1	0.14	0.6	x	x
N#Cc1cccc(NC(=O)c2nc(-c3ccccc3)n(-c3ccccc3)n2)c1	0	53	0.9	1.9	-0.55	3.5*	-11	-44
CC(=O)Nc1ccc(OCC(O)CN2CCN(c3ccc(C)c(Cl)c3)CC2)cc1 (stereo not given)	-1	x	1.1	-2.6*	-2.2	1.9*	-1.2	-32
CCc1ccc(OCc2nnc(SCC(=O)NCc3ccco3)o2)cc1	0	-19	1	2.4	0.58	1.5	x	x
SMILES	S1P3 agonist	S1P1 ag-PAM	TNAP act DEA	D1 allo mod	M1 antagonist	M1 agonist	M1 ag confirm	M4 agonist ctr
Cc1cccc(NC(=O)c2oc3ccc(S(=O)(=O)N4CCOCC4)cc3c2C)c1C	0	-4	0.9	-2.3	-1.3	9.5*	u	-32
CCOC(=O)C1=C(SCC(=O)Nc2ccccc2)NC(=O)C(C#N)C12CCCCC2 (stereo not given)	-1	-1	0.9	-1.1	-0.33	-2	x	x
COc1ccc(C2c3c(oc4c(C)cc(C)cc4c3=O)C(=O)N2Cc2cccnc2)cc1OC (stereo not given)	0	-20	0.9	0.47	-0.0029	1.3	x	x
CC1CCCN(c2ccc(C(=O)NCC3CCCO3)cn2)C1 (stereo not given)	-1	12	0.9	0.17	-1.9	0.31	x	x
O=C(c1cn(-c2ccccc2)nc1-c1ccc(Cl)s1)N1CCOCC1	0	6	0.9	0.39	-0.25	7.7*	-27	-26
CCOc1ccc(-n2c(SCC(=O)Nc3nccs3)nc3c(c2=O)SCC3)cc1	-1	0	0.9	-0.0013	-0.83	-0.11	x	x
CCOC(=O)C1CCCN(CCC(=O)Nc2ccc(F)c(F)c2)C1 (stereo not given)	-1	-2	0.9	-1	-1.4	5.8*	9.2	-28
Cc1ccc(N2CCN(CCc3nc4cc(NC(=O)c5ccco5)ccc4n3C)CC2)cc1	0	-8	0.9	-0.94	x	x	x	x
O=C(C1CCN(S(=O)(=O)c2cccc3cccnc23)CC1)N1CCN(c2ccccc2)CC1	-1	8	1	-0.86	0.53	-0.053	x	x
c1ccc(N2CCN(c3nnc(Cc4cccnc4)c4ccccc34)CC2)nc1	-1	-2	1	x	-2.9	3.6*	-12	u
Clc1ccc2[nH]c3c(NCCN4CCOCC4)ncnc3c2c1	-1	-35	0.9	3.2	-0.34	1.1	x	x
NS(=O)(=O)c1ccc(CCNc2ncnc3sccc23)cc1	-2	21	0.9	-1.9	0.47	3.1*	0.13	-15
O=S(=O)(NCc1ccncc1)c1ccc(Br)s1	-1	110*	0.9	-1	-1.8	3.7*	6.2	-23
CC1CC(=O)c2cnc(Nc3cccc(C(F)(F)F)c3)nc2C1 (stereo not given)	1	-51	0.9	0.39	0.45	3*	-4.8	0.27
Cc1cc(C)n2nc(SCC(=O)c3cc(C)n(-c4cc(C)on4)c3C)nc2n1	-1	100	1	-0.047	-1.2	3.5	x	x
O=C(c1ccco1)N1CCN(C(=O)C2CCCO2)CC1 (stereo not given)	0	-14	0.9	-1.1	-0.55	-0.76	x	x
